Assay [1] is described as follows: Inhibition of Mycobacterium tuberculosis H37Rv MetAP1c in presence of 50 uM Fe(2+) by Met-AMC substrate hydrolysis assay. In short, it runs like this: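 Recombinant MtMetAP1c (mapB gene) was expressed in E. coli BL21(DE3) and purified as the apoenzyme (0.5 µM). It was activated with FeCl2 50 µM plus 100 µM ascorbic acid, CoCl2 10 µM, MnCl2 20 µM or NiCl2 20 µM. Buffer was 50 mM MOPS pH 7.5 with 100 µM Met-AMC at room temperature, read by fluorescence at ex 360/em 460.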

Assay [2] in a line: Inhibition of Mycobacterium tuberculosis H37Rv MetAP1c in presence of 50 uM Mn(2+) by Met-AMC substrate hydrolysis assay.
A short description of assay [3]: Inhibition of Mycobacterium tuberculosis H37Rv MetAP1c in presence of 50 uM Co(2+) by Met-AMC substrate hydrolysis assay.
Assay [4] is described as follows: Inhibition of Mycobacterium tuberculosis MetAP1c expressed in Escherichia coli lacking endogenous MetAP by cell based Met-AMC substrate hydrolysis assay. In short, it runs like this: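 E. coli carrying a chromosomal amber mutation in EcMetAP and complemented by plasmid-borne MtMetAP1c were grown to exponential phase and washed. Cells were stored in CaCl2/Tris/glycerol at −80 °C. The assay held 150 µM Met-AMC, 5 mM CaCl2 (for permeabilization) and 50 mM Tris pH 7.5, with inhibitor at 12 serial dilutions. Fluorescence (ex 360/em 460) was read every 2 min for 6-8 hr at room temperature. IC50 came from hydrolysis rates.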

A short description of assay [5]: Inhibition of Mycobacterium tuberculosis MetAP1c mediated cell growth of Escherichia coli lacking endogenous MetAP complemented with MtMetAP1c after 72 hrs by resazurin dye reduction method. On the technique in general: Resazurin is reduced to fluorescent resorufin, in cell work by metabolically active cells.
Assay [6] is described as follows: Inhibition of Mycobacterium tuberculosis H37Rv MetAP1c in presence of 50 uM Ni(2+) by Met-AMC substrate hydrolysis assay.

Molecules are shown by their SMILES.

Turning to `Nc1nnc(SCc2ccc(Cl)cc2Cl)[nH]1`, the results for the IC50 in assay [1] and in assay [2] were 40 µM and 2 µM, respectively.
Turning to `Cc1nc(-c2ccc(O)c(O)c2)cs1`, the IC50 (commonly the concentration that gives 50% inhibition) in assay [1] is 3.6 µM; in assay [3] it was 76 µM; in assay [2], 37 µM; in assay [4], 20 µM; in assay [5], 208 µM; in assay [6], 104 µM.
Regarding `Nc1nnc(SCc2ccc(F)cc2)[nH]1`, the IC50 is > 500 µM in assay [1]; 0.74 µM in assay [3]; 18 µM in assay [2]; 121 µM in assay [4]; > 1000 µM in assay [5]; 1.3 µM in assay [6].
For `O=C(O)c1ccc(-c2cc(Cl)ccc2Cl)o1`, the IC50 in assay [1] was > 500 µM; in assay [3] it was > 500 µM; in assay [2], 14 µM; in assay [4], 623 µM; in assay [5], > 1000 µM; in assay [6] it was > 500 µM.
For the molecule `Cc1ccc(CSc2nnc(N)[nH]2)cc1`, the IC50 in assay [1] was > 500 µM; in assay [3], 0.69 µM; in assay [2] it was 26 µM; in assay [4] it was 281 µM; in assay [5], > 1000 µM; in assay [6] it was 2.5 µM.
Regarding `Cc1ccsc1-c1ccc(O)c(O)c1`, the IC50 in assay [1] stood at 1.4 µM; in assay [3], 38 µM; in assay [2] it was 14 µM; in assay [4], 35 µM; in assay [5], 89.5 µM; in assay [6], 60 µM.
As to `Fc1ccc(CSc2nnc[nH]2)cc1`, the IC50 is > 500 µM in assay [1], 2 µM in assay [3] and 143 µM in assay [2].
In the case of `O=C(O)c1ccc(-c2ccccc2Cl)o1`, the IC50 is > 500 µM in assay [1], > 500 µM in assay [3], 16 µM in assay [2] and > 500 µM in assay [6].

The values above are taken from ChEMBL document CHEMBL1156807, “Catalysis and inhibition of Mycobacterium tuberculosis methionine aminopeptidase” (J Med Chem, 2010).
